# Measurements reported in paper PMC7528620 (Clinical cancer research : an official journal of the …, 2019).
# Marks after values point to notes of the source that are not given here.
# Key:
# [1] = test system: coagulation factor VII (Factor VII); test: Olink multiplex proximity extension assay of patient plasma; type: in vivo, human; details: cycle 1 day 8
# How it was run: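 Plasma from 80 patients dosed orally at 8, 12 or 16 mg QD was collected at baseline (cycle 1 day 1) and on treatment (cycle 1 day 8, cycle 2 day 1, cycle 4 day 1). About 1,012 proteins were profiled by multiplex proximity extension assay. Factor VII is expressed as fold-change versus baseline.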
# [2] = test system: patients with advanced malignancies; test: Safety and tolerability, phase 1/2 study INCB 57643-101; type: in vivo; details: for TRAEs (any): all treatment groups; for TRAE thrombocytopenia: incl. platelet counts decreased
# [3] = test system: advanced malignancies; test: Objective response assessment, study INCB 57643-101; type: in vivo, human; details: for reduction in spleen size by manual palpation: one MF patient
# How it was run: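 Open-label phase 1/2 study in adults (≥18 y) with relapsed/refractory advanced malignancies. Oral dosing was 8–16 mg QD, continuous, as monotherapy (escalation; expansion at 12 mg QD) or from 8 mg QD combined with standard-of-care agents, in 21- or 28-day cycles. Response was assessed with malignancy-specific criteria in patients with ≥1 dose, measurable/evaluable baseline disease and ≥1 post-baseline assessment.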
# [4] = Effect of a high-fat meal on PK of INCB057643; type: in vivo, human
# How it was run: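 Steady-state plasma PK was compared within 12 patients, each dosed orally once daily in the fasted state and with a high-fat meal. Parameters (Tmax, Cmax, AUCtau) came from noncompartmental analysis. The fed/fasted ratio of geometric means is reported with its 90% CI.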
# [5] = Plasma pharmacokinetics, study INCB 57643-101; type: in vivo, human; details: for half-life: human, plasma
# How it was run: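 Plasma PK used noncompartmental analysis in patients given ≥1 dose with ≥1 PK sample, dosed orally at 8, 12 or 16 mg QD continuously. Steady-state oral clearance (CLss/F) and terminal half-life are reported as mean with SD.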
# [6] = test system: advanced malignancies; test: Objective response assessment, study INCB 54329-101; type: in vivo, human
# How it was run: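 Open-label phase 1/2 monotherapy study in adults (≥18 y) with relapsed/refractory advanced malignancies and ECOG ≤1. Oral dosing was 15–30 mg QD or 15–25 mg BID, continuous or intermittent (5/2, 4/3, 7/7 days on/off), in 21-day cycles. Part 2 used intrapatient titration from 20 mg BID. Response was assessed with malignancy-specific criteria in patients with ≥1 dose, measurable/evaluable baseline disease and ≥1 post-baseline assessment.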
# [7] = target: CYP2C19 (Homo sapiens, UniProt P33261); test: In vitro metabolism studies; type: in vitro ADME
# [8] = Plasma pharmacokinetics, study INCB 54329-101; type: in vivo, human
# How it was run: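 Plasma PK used noncompartmental analysis in patients given ≥1 dose with ≥1 PK sample. Oral dosing was 15–30 mg QD or 15–25 mg BID, continuous or intermittent; the first 3 patients also received a single 5-mg PK dose at day 0. Steady-state oral clearance (CLss/F) and terminal half-life are reported as mean with SD.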
# [9] = target: CYP3A4 (Homo sapiens, UniProt P08684); test: In vitro metabolism studies; type: in vitro ADME
# [10] = test system: patients with advanced malignancies; test: Safety and tolerability, phase 1/2 study INCB 54329-101; type: in vivo; details: for TRAEs (any): all treatment groups; for TRAE thrombocytopenia: incl. platelet counts decreased
# [11] = test system: patients with advanced solid tumors; details: 36 patients with advanced solid tumors; cited from earlier work
# [12] = Part 2 TGA, 12 mg QD, 86 patients
# [13] = Part 3, 8 mg QD in combination with SOC agents, 13 patients
# CYP3A4, sequence (P08684 whole entry): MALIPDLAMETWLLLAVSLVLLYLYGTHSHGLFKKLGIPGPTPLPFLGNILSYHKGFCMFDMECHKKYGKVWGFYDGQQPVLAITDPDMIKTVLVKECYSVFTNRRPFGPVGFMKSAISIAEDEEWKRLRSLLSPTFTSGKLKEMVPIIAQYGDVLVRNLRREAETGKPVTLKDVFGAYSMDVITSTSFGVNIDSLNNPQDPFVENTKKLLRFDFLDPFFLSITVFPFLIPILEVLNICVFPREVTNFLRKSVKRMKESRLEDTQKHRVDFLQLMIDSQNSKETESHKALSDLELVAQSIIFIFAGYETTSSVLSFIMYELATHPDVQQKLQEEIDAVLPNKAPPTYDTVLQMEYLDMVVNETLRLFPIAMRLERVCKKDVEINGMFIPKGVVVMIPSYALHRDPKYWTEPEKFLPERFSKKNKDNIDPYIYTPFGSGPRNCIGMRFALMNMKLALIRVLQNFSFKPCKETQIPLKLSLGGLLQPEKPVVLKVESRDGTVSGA
# CYP2C19, sequence (P33261 whole entry): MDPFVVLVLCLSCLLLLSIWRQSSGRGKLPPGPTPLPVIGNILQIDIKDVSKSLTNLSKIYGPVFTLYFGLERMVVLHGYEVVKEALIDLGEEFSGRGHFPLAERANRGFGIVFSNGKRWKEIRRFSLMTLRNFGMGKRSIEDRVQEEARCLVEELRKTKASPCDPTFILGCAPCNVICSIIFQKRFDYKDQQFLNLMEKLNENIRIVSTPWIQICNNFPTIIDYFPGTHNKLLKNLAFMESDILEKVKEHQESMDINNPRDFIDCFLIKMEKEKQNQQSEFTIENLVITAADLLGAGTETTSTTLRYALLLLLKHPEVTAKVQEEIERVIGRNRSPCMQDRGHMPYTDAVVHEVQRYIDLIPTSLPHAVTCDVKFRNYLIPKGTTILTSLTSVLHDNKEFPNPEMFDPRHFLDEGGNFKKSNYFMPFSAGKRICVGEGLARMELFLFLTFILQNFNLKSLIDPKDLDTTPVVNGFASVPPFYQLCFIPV
smiles,measurement,setting,value
CN1C(=O)C(C)(C)Oc2c(-c3cn(C)c(=O)c4[nH]ccc34)cc(S(C)(=O)=O)cc21 [INCB057643],Factor VII mean [SEM] fold decrease vs. baseline,[1]; 8 mg,−0.32 [0.10]
same,Factor VII mean [SEM] fold decrease vs. baseline,[1]; 12 mg,−0.53 [0.14]
same,Factor VII mean [SEM] fold decrease vs. baseline,[1]; 16 mg,−0.53 [0.33]
same,patients requiring dose interruptions and/or reductions due to AEs,"[2]; 16 mg QD cohort, cycles 1 and 2",50%
same,patients with ≥1 any grade TRAE,[2]; 134 enrolled patients,86%
same,tolerability of the 16 mg QD dose,[2]; Part 1 TGA,not tolerated
same,DLTs,"[2]; Part 1 TGA, grade 3 increased INR, 16 mg QD cohort of 8 patients",1 DLT
same,TRAEs leading to dose interruptions,"[2]; Part 2 TGA, 12 mg QD",35%
same,TRAEs leading to dose reductions,"[2]; Part 2 TGA, 12 mg QD",11%
same,patients with a grade 3/4 TRAE,[2]; [12],36%
same,patients with a serious TRAE,[2]; [12],13%
same,patients with a grade 3/4 TRAE,"[2]; Part 2 TGB, 12 mg QD, 5 patients",40%
same,patients requiring dose interruption,"[2]; Part 2 TGB, 12 mg QD, febrile neutropenia and thrombocytopenia",20%
same,TRAEs leading to dose interruptions,[2]; [13],6 patients
same,TRAEs leading to dose reductions,[2]; [13],4 patients
same,incidence of TRAE anemia,[2]; any grade,14%
same,incidence of TRAE decreased appetite,[2]; any grade,22%
same,incidence of TRAE diarrhea,[2]; any grade,16%
same,incidence of TRAE dysgeusia,[2]; any grade,16%
same,incidence of TRAE fatigue,[2]; any grade,30%
same,incidence of TRAE hyperglycemia,[2]; any grade,13%
same,incidence of TRAE nausea,[2]; any grade,30%
same,incidence of TRAE thrombocytopenia,[2]; any grade,32%
same,incidence of TRAE vomiting,[2]; any grade,16%
same,patients with treatment-related INR increased events,[2]; any grade,Seven
same,TRAEs (any),"[2]; any grade, n = 134",115 (86) n (%)
same,TRAE anemia,"[2]; any grade, n = 134",19 (14) n (%)
same,TRAE decreased appetite,"[2]; any grade, n = 134",30 (22) n (%)
same,TRAE diarrhea,"[2]; any grade, n = 134",21 (16) n (%)
same,TRAE dysgeusia,"[2]; any grade, n = 134",22 (16) n (%)
same,TRAE fatigue,"[2]; any grade, n = 134",40 (30) n (%)
same,TRAE hyperglycemia,"[2]; any grade, n = 134",18 (13) n (%)
same,TRAE nausea,"[2]; any grade, n = 134",40 (30) n (%)
same,TRAE vomiting,"[2]; any grade, n = 134",21 (16) n (%)
same,TRAE thrombocytopenia,"[2]; any grade, n = 134",43 (32) n (%)
same,MTD per protocol definition,[2]; at 16 mg QD,not reached
same,incidence of TRAE INR increased,[2]; grade ≥3,2%
same,incidence of TRAE anemia,[2]; grade ≥3,10%
same,incidence of TRAE dehydration,[2]; grade ≥3,2%
same,incidence of TRAE diarrhea,[2]; grade ≥3,2%
same,incidence of TRAE hyperglycemia,[2]; grade ≥3,3%
same,incidence of TRAE hyponatremia,[2]; grade ≥3,2%
same,incidence of TRAE nausea,[2]; grade ≥3,2%
same,incidence of TRAE syncope,[2]; grade ≥3,2%
same,incidence of TRAE vomiting,[2]; grade ≥3,2%
same,TRAEs (any),"[2]; grade ≥3, n = 134",48 (36) n (%)
same,TRAE anemia,"[2]; grade ≥3, n = 134",14 (10) n (%)
same,TRAE decreased appetite,"[2]; grade ≥3, n = 134",0 (0) n (%)
same,TRAE diarrhea,"[2]; grade ≥3, n = 134",2 (2) n (%)
same,TRAE dysgeusia,"[2]; grade ≥3, n = 134",0 (0) n (%)
same,TRAE fatigue,"[2]; grade ≥3, n = 134",1 (1) n (%)
same,TRAE hyperglycemia,"[2]; grade ≥3, n = 134",4 (3) n (%)
same,TRAE nausea,"[2]; grade ≥3, n = 134",2 (2) n (%)
same,TRAE vomiting,"[2]; grade ≥3, n = 134",2 (2) n (%)
same,TRAE thrombocytopenia,"[2]; grade ≥3, n = 134",24 (18) n (%)
same,deaths deemed related to treatment,"[2]; human, in vivo",2 deaths
same,deaths during the study,"[2]; human, in vivo",17 deaths
same,"discontinuation, primary reason adverse event",[2]; n = 134,20 (15) n (%)
same,"discontinuation, primary reason death",[2]; n = 134,9 (7) n (%)
same,patients requiring dose reductions,[2]; overall,11%
same,patients who discontinued treatment due to TRAEs,[2]; overall,11%
same,patients with objective responses,[3]; 134 patients,6 patients
same,patients who maintained SD for ≥6 months,[3]; all with solid tumors,6 patients
same,duration of complete response,"[3]; follicular lymphoma patient, 8 mg QD, ongoing at data cutoff",> 2 years
same,patients with SD as best response,[3]; in vivo,Twenty-seven
same,patients with progressive disease as best response,[3]; in vivo,Forty-one
same,"discontinuation, primary reason disease progression",[3]; n = 134,76 (57) n (%)
same,reduction in spleen size by manual palpation,[3]; 8 mg QD + ruxolitinib,77%
same,reduction in spleen size by manual palpation,[3]; 12 mg QD monotherapy,92.5%
same,fed vs. fasted geometric mean ratio of Cmax,[4]; 90% CI 0.78–1.01,0.89
same,fed vs. fasted geometric mean ratio of AUCtau,[4]; 90% CI 0.99–1.29,1.13
same,increase of geometric mean AUCtau by high-fat meal,[4]; fed vs fasted,13%
same,lowering of geometric mean Cmax by high-fat meal,[4]; fed vs fasted,11%
same,half-life,[5]; oral,~600 min
same,half-life,[5]; po,666 min
same,"oral clearance CLss/F, mean [SD]","[5]; overall, oral dosing, patients",11.1 [4.97] L/h
Cc1noc(C)c1-c1ccc2[nH]c(=O)n3c2c1OC[C@@H]3c1ccccn1 [INCB054329],confirmed clinical response,[6]; 69 patients,none and no confirmed clinical responses
same,patients with stable disease as best response,[6]; all with solid tumors,Twenty-one
same,patients who maintained SD for ≥6 months,[6]; in vivo,4 patients
same,"discontinuation, primary reason disease progression",[6]; n = 69,53 (77) n (%)
same,metabolism by CYP2C19,[7],metabolized
same,half-life,[8]; as summarised in discussion,< 5 h
same,"oral clearance CLss/F, mean [SD]","[8]; overall, oral dosing, patients",95.5 [135] L/h
same,"terminal elimination half-life t1/2, mean [SD]","[8]; overall, oral dosing, patients",2.24 [2.03] hours
same,metabolism by CYP3A4,[9],metabolized
same,patients with ≥1 any grade TRAE,[10]; 69 enrolled patients,78%
same,MTD per protocol,[10]; Part 1 TGA,not reached
same,DLTs,"[10]; Part 1 TGA, both grade 4 thrombocytopenia at 30 mg QD and 22.5 mg BID",2 DLTs
same,DLTs,"[10]; Part 1 TGB, 20 mg BID",No DLTs
same,TRAEs leading to dose interruptions,"[10]; Part 1 TGB, due to grade 3 hyperglycemia",2 patients
same,tolerability of the 20 mg BID starting dose,[10]; Part 2 dose titration,not tolerated
same,patients requiring dose interruption due to TRAEs,"[10]; Part 2 dose titration, 20 mg BID start, 11 patients",45%
same,incidence of TRAE anemia,[10]; any grade,10%
same,incidence of TRAE decreased appetite,[10]; any grade,26%
same,incidence of TRAE fatigue,[10]; any grade,29%
same,incidence of TRAE nausea,[10]; any grade,35%
same,incidence of TRAE thrombocytopenia,[10]; any grade,33%
same,incidence of TRAE vomiting,[10]; any grade,10%
same,TRAEs (any),"[10]; any grade, n = 69",54 (78) n (%)
same,TRAE anemia,"[10]; any grade, n = 69",7 (10) n (%)
same,TRAE decreased appetite,"[10]; any grade, n = 69",18 (26) n (%)
same,TRAE diarrhea,"[10]; any grade, n = 69",12 (17) n (%)
same,TRAE dysgeusia,"[10]; any grade, n = 69",9 (13) n (%)
same,TRAE fatigue,"[10]; any grade, n = 69",20 (29) n (%)
same,TRAE hyperglycemia,"[10]; any grade, n = 69",3 (4)^c n (%)
same,TRAE nausea,"[10]; any grade, n = 69",24 (35) n (%)
same,TRAE vomiting,"[10]; any grade, n = 69",7 (10) n (%)
same,TRAE thrombocytopenia,"[10]; any grade, n = 69",23 (33) n (%)
same,incidence of TRAE AST increased,[10]; grade ≥3,4%
same,incidence of TRAE anemia,[10]; grade ≥3,6%
same,incidence of TRAE hyperglycemia,[10]; grade ≥3,3%
same,incidence of TRAE neutropenia,[10]; grade ≥3,6%
same,TRAEs (any),"[10]; grade ≥3, n = 69",16 (23) n (%)
same,TRAE anemia,"[10]; grade ≥3, n = 69",4 (6) n (%)
same,TRAE decreased appetite,"[10]; grade ≥3, n = 69",0 (0) n (%)
same,TRAE diarrhea,"[10]; grade ≥3, n = 69",0 (0) n (%)
same,TRAE dysgeusia,"[10]; grade ≥3, n = 69",0 (0) n (%)
same,TRAE fatigue,"[10]; grade ≥3, n = 69",0 (0) n (%)
same,TRAE hyperglycemia,"[10]; grade ≥3, n = 69",2 (3) n (%)
same,TRAE nausea,"[10]; grade ≥3, n = 69",1 (1) n (%)
same,TRAE vomiting,"[10]; grade ≥3, n = 69",1 (1) n (%)
same,TRAE thrombocytopenia,"[10]; grade ≥3, n = 69",9 (13) n (%)
same,deaths deemed treatment-related,[10]; in vivo,none
same,"discontinuation, primary reason adverse event",[10]; n = 69,2 (3) n (%)
same,"discontinuation, primary reason death",[10]; n = 69,1 (1) n (%)
same,TRAEs leading to dose interruptions,[10]; overall,29%
same,TRAEs leading to dose reductions,[10]; overall,7%
same,dose interruptions due to thrombocytopenia,[10]; overall,17%
same,patients who discontinued treatment due to TRAEs,[10]; overall,4%
same,serious TRAE anemia,[10]; overall,2 patients
same,serious TRAE thrombocytopenia,[10]; overall,4 patients
same,patients experiencing serious TRAEs,"[10]; overall, n = 69",7 patients
Cc1noc(C)c1-c1cnc2c(-c3ccc(C(=O)O)cc3)cn([C@@H](C)c3ccccn3)c2c1 [PLX51107],"INR increase, patients",[11],17%
